Measured values from ChEMBL document CHEMBL4406862, “Chalcone derivatives targeting mitosis: synthesis, evaluation of antitumor activity and lipophilicity” (Eur J Med Chem, 2019).
Active and inactive are the calls of the source. The rule behind the calls is not given here.

Experiments:
[1] = tested on: MCF7; assay: Antiproliferative activity against human MCF7 cells assessed as reduction in cell viability incubated for 48 hrs by sulforhodamine B assay; type: functional; settings: MCF7, 48 h
Outline: (§1)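 Cells in RPMI-1640 with 5% FBS, 37 °C, 5% CO2; seeded 0.05×10^6 cells/well, 24 h, then two-fold serial dilutions from 0 to 150 μM (DMSO up to 0.25%) for 48 h. TCA fixation, SRB stain 30 min, dye solubilized in 10 mM Tris, absorbance 515 nm. GI50 from dose-response curve; mean ± SD, at least three independent experiments in duplicate.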

[2] = Antiproliferative activity against human A375-C5 cells assessed as reduction in cell viability incubated for 48 hrs by sulforhodamine B assay; type: functional; settings: A375-C5, 48 h; outline: as §1
[3] = tested on: NCI-H460; assay: Antiproliferative activity against human NCI-H460 cells assessed as reduction in cell viability incubated for 48 hrs by sulforhodamine B assay; type: functional; settings: NCI-H460, 48 h; outline: as §1
[4] = Lipophilicity, log k of compound in DMPC/buffer incubated for 30 mins by spectrophotometry; type: physicochemical; settings: 0.5 h
Outline: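 DMPC liposomes made by thin-film hydration in HEPES buffer, extruded at 40 °C. Fixed compound concentration with DMPC 50–1000 μM, incubated 30 min at 37 °C, pH 7.4; spectra 250–500 nm against compound-free references. Second-derivative values fitted (nonlinear least squares) versus lipid concentration to give Kp; lipid molar volume 0.66 L mol⁻¹; mean ± SD of at least three experiments.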

[5] = n-Octanol/water partition coefficient, log P of the compound incubated for 30 mins by spectrophotometry; type: physicochemical
[6] = tested on: NCI-H460; assay: Induction of mitotic arrest in human NCI-H460 cells assessed as accumulation of bright round shape cells at 3 times of GI50 incubated for 15 hrs by phase contrast microscopy; type: functional, cell-based
[7] = tested on: NCI-H460; assay: Induction of mitotic arrest in human NCI-H460 cells assessed as condensed chromosome at 3 times of GI50 incubated for 15 hrs by DAPI staining based phase contrast microscopy; type: functional, cell-based
Outline: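 NCI-H460 treated 15 h at 3×GI50; DAPI staining of DNA viewed to detect condensed chromosomes of mitotic cells.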

[8] = tested on: NCI-H460; assay: Induction of mitotic arrest in human NCI-H460 cells assessed as mitotic index at 3 times of GI50 incubated for 15 hrs by DAPI staining based phase contrast microscopy (reference value: 11.3 %); type: functional
[9] = tested on: NCI-H460; assay: Induction of mitotic arrest in human NCI-H460 cells assessed as abnormal mitotic spindle morphology at 3 times of GI50 incubated for 15 hrs by immunostaining based fluorescence microscopy; type: functional, cell-based
Outline: (§2)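 NCI-H460 on poly-L-lysine coverslips treated 15 h at 3×GI50; fixed in 2% paraformaldehyde, 0.5% Triton X-100 permeabilization, 10% FBS blocking; mouse anti-α-tubulin (1:2500) then Alexa Fluor 488 secondary (1:1500); DAPI 2 µg/mL. Fluorescence microscopy of spindles; multipolar spindles as percentage of total spindles; mean ± SD, three independent experiments.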

[10] = tested on: NCI-H460; assay: Induction of mitotic arrest in human NCI-H460 cells assessed as decrease in chromosome align at metaphase plate at 3 times of GI50 incubated for 15 hrs by DAPI staining based fluorescence microscopy; type: functional, cell-based; outline: as §2
[11] = tested on: NCI-H460; assay: Induction of mitotic arrest in human NCI-H460 cells assessed as multipolar spindles at 3 times of GI50 incubated for 15 hrs by fluorescence microscopy (reference value: 2 %); type: functional; outline: as §2
[12] = tested on: NCI-H460; assay: Induction of cell death in human NCI-H460 cells assessed as abnormal nuclear morphology at 3 times of GI50 incubated for 24 hrs by DAPI staining based fluorescence microscopy; type: functional
Outline: (§3)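 NCI-H460 cells exposed 24 h, DAPI-stained for DNA, nuclear morphology and micronucleation examined by fluorescence microscopy.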

[13] = tested on: NCI-H460; assay: Induction of cell death in human NCI-H460 cells assessed as micronucleation at 3 times of GI50 incubated for 24 hrs by DAPI staining based fluorescence microscopy; type: functional; outline: as §3
[14] = tested on: NCI-H460; assay: Cytotoxicity against human NCI-H460 cells assessed as reduction in cell viability at 1 times of GI50 incubated for 48 hrs by MTT assay relative to control; type: functional
Outline: (§4)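 MTT 0.5 mg/ml in serum-free medium 4 h; formazan dissolved in isopropanol/Triton/HCl 2 h; absorbance 570 nm. Viability relative to untreated cells; mean ± SD of at least three independent experiments.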

[15] = tested on: NCI-H460; assay: Cytotoxicity against human NCI-H460 cells assessed as reduction in cell viability at 0.5 times of GI50 incubated for 48 hrs by MTT assay relative to control; type: functional; outline: as §4
[16] = tested on: NCI-H460; assay: Potentiation of paclitaxel-induced cytotoxicity against human NCI-H460 cells assessed as reduction in cell viability at 1 times of GI50 incubated for 48 hrs by MTT assay (reference value: 92.3 %); type: functional; outline: as §4
[17] = tested on: NCI-H460; assay: Potentiation of paclitaxel-induced cytotoxicity against human NCI-H460 cells assessed as reduction in cell viability at 0.5 times of GI50 incubated for 48 hrs by MTT assay (reference value: 92.3 %); type: functional; outline: as §4
[18] = tested on: NCI-H460; assay: Induction of mitotic arrest in human NCI-H460 cells assessed as accumulation of bright round shape cells at 1 uM incubated for 15 hrs by phase contrast microscopy; type: functional, cell-based
[19] = tested on: NCI-H460; assay: Induction of mitotic arrest in human NCI-H460 cells assessed as mitotic index 1 uM incubated for 15 hrs by DAPI staining based phase contrast microscopy (reference value: 11.3 %); type: functional
[20] = tested on: NCI-H460; assay: Cytotoxicity against human NCI-H460 cells assessed as reduction in cell viability at 25 nM incubated for 48 hrs by MTT assay; type: functional, cell-based; outline: as §4

| GI50 [1] | GI50 [3] | log Kp [4] | logP at 0.5 h [5] | SMILES | GI50 [2] | also measured |
| --- | --- | --- | --- | --- | --- | --- |
| 7.7 µM | 7.12 µM | 3.41 | 3.14 | COc1cc(/C=C/C(=O)c2cccs2)cc(OC)c1 | 4.15 µM |  |
| 5.95 µM | 5.06 µM | 3.49 | 2.99 | COc1cc(/C=C/C(=O)c2cccs2)cc(OC)c1OC | 3.63 µM |  |
| 5.56 µM | 6.28 µM | 3.53 | 3.23 | COc1cc(/C=C/C(=O)c2ccc(C)s2)cc(OC)c1OC | 5.7 µM | Activity [6]: Active; Activity [7]: Active; Activity [8]: 25.8 - 49.37%; Activity [9]: Active; Activity [10]: Active; Activity [11]: 28%; Activity [12]: Active; Activity [13]: Active; Activity [14]: 67.9%; Activity [15]: 96.9%; Activity [16]: 46.8%; Activity [17]: 51.8% |
| 8.41 µM | 9.61 µM | 4.1 | 4.54 | COc1ccc(C(=O)/C=C/c2cc(Cl)cc(Cl)c2)cc1OC | 4.51 µM |  |
| 3.97 µM | 5.6 µM | 3.3 | 3.22 | COc1ccc(C(=O)/C=C/c2cc(OC)c(OC)c(OC)c2)cc1OC | 2.89 µM |  |
| 3.26 µM | 3.02 µM | 3.54 | 3.29 | COc1cc(/C=C/C(=O)c2cc(C)cs2)cc(OC)c1OC | 3.21 µM |  |
| 15.1 µM | 27.7 µM | 3.14 | 4.52 | COc1ccc(C(=O)/C=C/c2ccc(Cl)c(Cl)c2)cc1OC | 4.14 µM |  |
| 12.1 µM | 8.44 µM | 2.77 | 4.35 | O=C(/C=C/c1ccc(Cl)c(Cl)c1)c1cccs1 | 7.25 µM |  |
| 13.2 µM | 8.95 µM | 3.51 | 3.27 | COc1ccc(/C=C/C(=O)c2ccc(OC)c(OC)c2)cc1OC | 3.81 µM |  |
| 12.6 µM | 13.6 µM | 3.49 | 3.02 | COc1cc(OC)c(OC)cc1/C=C/C(=O)c1cccs1 | 11.1 µM |  |
| 11.7 µM | 8.34 µM | 4.33 | 4.38 | O=C(/C=C/c1cc(Cl)cc(Cl)c1)c1cccs1 | 5.38 µM |  |
| 6.49 µM | 10.8 µM | 3.29 | 3.35 | COc1cc(/C=C/C(=O)c2ccc(OC)c(OC)c2)cc(OC)c1 | 3.45 µM |  |
| 10.8 µM | 15.3 µM | 3.72 | 3.4 | COc1ccc(/C=C/C(=O)c2cc(C)cs2)cc1OC | 11.3 µM |  |
| 23.9 µM | 17.8 µM | 3.62 | 3.07 | COc1ccc(/C=C/C(=O)c2cccs2)cc1OC | 17.8 µM |  |
| 6.89 µM | 6.61 µM | 3.68 | 4.19 | COc1cc(/C=C/C(=O)c2cc3ccccc3s2)cc(OC)c1OC | 6.9 µM | Activity [6]: Active; Activity [7]: Active; Activity [8]: 25.8 - 49.37%; Activity [9]: Active; Activity [10]: Active |

Second part, the compound before the results:

| SMILES | GI50 [1] | GI50 [3] | log Kp [4] | logP at 0.5 h [5] | GI50 [2] | also measured |
| --- | --- | --- | --- | --- | --- | --- |
| COc1cc(C2OC2C(=O)c2cccs2)cc(OC)c1OC (stereo not given) | 59.9 µM | 61.8 µM | 2.8 | 2.51 | 38.5 µM |  |
| COc1cc(-c2cc(-c3cc(C)cs3)n[nH]2)cc(OC)c1OC | 16.3 µM | 16.1 µM | 4.04 | 3.27 | 16.1 µM |  |
| COc1cc(/C=C/C(=O)c2cc3cccc(O)c3o2)cc(OC)c1OC | 9.75 µM | 8.35 µM | 4.29 | 3.22 | 8.57 µM | Activity [6]: Active; Activity [7]: Active; Activity [8]: 25.8 - 49.37%; Activity [9]: Active; Activity [10]: Active |
| COC(=O)Nc1nc2cc(C(=O)c3cccs3)ccc2[nH]1 [NOCODAZOLE] |  |  |  |  |  | Activity [18]: Active; Activity [19]: 73.1% |
| COc1cc(OC)c(OC)cc1/C=C/C(=O)c1cc(C)cs1 | 10.1 µM | 7.48 µM | 3.6 | 3.31 | 6.96 µM |  |
| COc1cc(OC)c(OC)cc1/C=C/C(=O)c1ccc(OC)c(OC)c1 | 8.52 µM | 8.74 µM | 3.35 | 3.24 | 7.1 µM |  |
| COc1cc(C2OC2C(=O)c2cc(C)cs2)cc(OC)c1OC (stereo not given) | 14 µM | 16.9 µM | 3.75 | 2.5 | 6.63 µM |  |
| COc1cc(-c2cc(-c3cccs3)n[nH]2)cc(OC)c1OC | > 37.5 µM | > 37.5 µM | 3.16 | 2.99 | > 37.5 µM |  |
| COc1cc(/C=C/C(=O)c2cc(C)cs2)cc(OC)c1 | 4.28 µM | 4.44 µM | 3.52 | 3.43 | 3.33 µM |  |
| Cc1csc(C(=O)/C=C/c2cc(Cl)cc(Cl)c2)c1 | 12.2 µM | 11.8 µM | 4.43 | 4.67 | 7.14 µM |  |
| CC(=O)O[C@H]1C(=O)[C@@]2(C)[C@H]([C@H](OC(=O)c3ccccc3)[C@]3(O)C[C@H](OC(=O)[C@H](O)[C@@H](NC(=O)c4ccccc4)c4ccccc4)C(C)=C1C3(C)C)[C@]1(OC(C)=O)CO[C@@H]1C[C@@H]2O |  |  |  |  |  | Activity [20]: inactive |
| Cc1csc(C(=O)/C=C/c2ccc(Cl)c(Cl)c2)c1 | 22.5 µM | 15.5 µM | 2.8 | 4.65 | 12.1 µM |  |
